Assays:
[1] = (§1) Activity of HIV1 reverse transcriptase 41L/67N/70R/210W/215Y mutant in presence of 3.2 mM ATP by prA/odT assay; parameters: species or system Human immunodeficiency virus 1
Procedure, shortened: (§2)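 Buffer: 50 mM HEPES pH 7.3, 10 mM MgCl2, 0.5% Triton X-100, 0.1 mg/ml BSA. Incubation 180 min at 33°C. Product detected with AP-conjugated anti-BrdU at 405 nm. […] Ki from four inhibitor levels. At least two experiments in duplicate.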

[2] = (§3) Activity of HIV1 reverse transcriptase wild type HXB2(b) in presence of 3.2 mM ATP by prA/odT assay; parameters: species or system Human immunodeficiency virus 1
Procedure, shortened: (§4)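 Buffer is HEPES 50 mM pH 7.3 with MgCl2 10 mM, Triton X-100 0.5% and BSA 0.1 mg/ml. RT 4–12 pM/well, 33°C for 180 min, no NaOH step. Km obtained as the mean of at least two runs done in duplicate.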

[3] = (§5) Activity of HIV1 reverse transcriptase 41L/67N/70R/215Y/219Q mutant in presence of 3.2 mM ATP by prA/odT assay; parameters: species or system Human immunodeficiency virus 1; procedure, shortened: as §2
[4] = Activity of HIV1 reverse transcriptase 41L/69S-SG/210W/215Y mutant in presence of 3.2 mM ATP by prA/odT assay
[5] = Inhibition of HIV1 reverse transcriptase 41L/67N/70R/210W/215Y mutant in presence of 5'-A12-(GACT)5-3' by heteropolymeric DNA polymerase assay; parameters: species or system Human immunodeficiency virus 1
Procedure, shortened: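 DNA polymerase assay with 5 mM ATP and 1 μM each dATP, dGTP, dCTP and BrdUTP. The 50-base DNA template carries a 5′-A12 tail with a (GTCA)5 or (GACT)5 repeat. Incubation 180 min at 33°C, NaOH dehybridization, anti-BrdU-AP detection at 405 nm. IC50 from at least two experiments in duplicate. Fold change is relative to wild-type RT on the same template.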

[6] = test system: Human immunodeficiency virus 1; experiment: Activity of HIV1 reverse transcriptase wild type HXB2(a) in presence of 3.2 mM ATP by prA/odT assay; procedure, shortened: as §4
[7] = test system: Human immunodeficiency virus 1; experiment: as §1; procedure, shortened: as §2
[8] = test system: Human immunodeficiency virus 1; experiment: as §3; procedure, shortened: as §4
[9] = test system: Human immunodeficiency virus 1; experiment: as §5; procedure, shortened: as §2
[10] = test system: Human immunodeficiency virus 1; experiment: Activity of HIV1 reverse transcriptase 41L/69S-SG/210W/215Y mutant in presence of 3.2 mM ATP by prA/odT assay
[11] = molecular target: HIV1 RT 41L/69S-SG/210W/215Y mutant (HIV-1); experiment: Inhibition of HIV1 reverse transcriptase 41L/69S-SG/210W/215Y mutant in presence of 3.2 mM ATP by prA/odT assay

Compound | Km [1] [µM] | Km [2] [µM] | Km [3] [µM] | Km [4] [µM] | IC50 [5] [nM] | Km [6] [µM] | Km [7] [µM] | Km [8] [µM] | Km [9] [µM] | Km [10] [µM] | Ki [11] [nM]
Cc1cn([C@H]2C[C@H](N=[N+]=[N-])[C@@H](COP(=O)(O)OP(=O)(O)OP(=O)(O)O)O2)c(=O)[nH]c1=O [ZIDOVUDINE TRIPHOSPHATE] | 0.43 | 0.29 | 0.49 | 0.53 | – | – | – | – | – | – | –
C[C@H](Cn1cnc2c(N)ncnc21)OCP(=O)(O)OP(=O)(O)OP(=O)(O)O | – | – | – | – | 8600 | – | – | – | – | – | –
Cc1cn([C@H]2CO[C@@H](COP(=O)(O)OP(=O)(O)OP(=O)(O)O)O2)c(=O)[nH]c1=O | – | – | – | – | 400 | 0.32 | 0.51 | 0.24 | 0.42 | 0.5 | 59
